Source: PubChem BioAssay
Compounds with a hit are over-represented: about 5.8% of the library has one in this group of screens.
IDH1 mut inh = inhibitors of IDH1 R132H reductase, primary screen, biochemical, plate reader, single point. diaphorase/resazurin fluorescence, 60 min. inhibition, % at 10 µM. hit rate 0.18% among 70,000; in the data active = inhibition above about 34%; inconclusive = no clear call, values can overlap the other calls; inactive = below about 11%
Target sequence (O75874 whole entry R132H): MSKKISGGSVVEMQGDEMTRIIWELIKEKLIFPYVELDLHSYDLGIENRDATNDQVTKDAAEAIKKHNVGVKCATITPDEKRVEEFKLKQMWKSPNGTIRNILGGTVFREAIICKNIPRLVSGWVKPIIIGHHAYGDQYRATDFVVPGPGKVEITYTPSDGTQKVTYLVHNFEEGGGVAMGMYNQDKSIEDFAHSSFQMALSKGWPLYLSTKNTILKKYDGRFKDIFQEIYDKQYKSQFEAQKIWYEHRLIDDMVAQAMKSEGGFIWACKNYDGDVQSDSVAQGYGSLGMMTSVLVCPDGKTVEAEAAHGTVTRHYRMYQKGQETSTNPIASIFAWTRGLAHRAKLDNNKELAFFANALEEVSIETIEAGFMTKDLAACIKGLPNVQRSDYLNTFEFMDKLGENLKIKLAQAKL
Pf Dd2 growth = P. falciparum Dd2 growth inhibitors, primary screen, SYBR Green fluorescence, single dose replicates. 72 h; active compounds read low. activity change, % at 10 µM. hit rate 2.3% among 94,000; in the data active = activity change below about -80%; inconclusive = no clear call, values can overlap the other calls
GASC1 inh = inhibitors of GASC-1 (KDM4C) histone demethylase, primary screen, biochemical, single concentration HTS; AID 720574, 2013; Lysine-specific demethylase 4C (Homo sapiens), Q9H3R0; inhibition, % at 12.5 µM; GST-KDM4C 2-372, H3K9me3 peptide, LANCE TR-FRET; hit rate 0.15% among 96,000;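 active = mean replicate inhibition above about 25%, with at least 55% of replicates also reaching it, limit read from the data, passing the limit was not always enough; inconclusive = only one of those two conditions met; inactive = neither condition met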
Target sequence (Q9H3R0 2-372 limits assumed): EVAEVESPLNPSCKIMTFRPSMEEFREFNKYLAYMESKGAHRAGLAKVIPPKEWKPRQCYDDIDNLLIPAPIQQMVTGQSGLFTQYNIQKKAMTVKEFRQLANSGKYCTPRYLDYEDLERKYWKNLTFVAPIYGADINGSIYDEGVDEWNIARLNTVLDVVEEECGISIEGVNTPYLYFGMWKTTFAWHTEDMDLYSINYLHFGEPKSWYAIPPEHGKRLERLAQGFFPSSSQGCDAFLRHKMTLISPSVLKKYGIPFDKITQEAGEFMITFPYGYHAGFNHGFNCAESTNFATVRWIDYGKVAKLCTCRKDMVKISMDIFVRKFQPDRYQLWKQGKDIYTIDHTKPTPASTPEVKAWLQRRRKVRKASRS
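Material: GST-tagged GASC-1 (JMJD2C) catalytic fragment, aa 2-372 / Quantity: enzyme final amount 10 nM / Medium: HEPES buffer, pH 7.5, plus ascorbate / Doses: one test concentration per compound / Incubation: 30 min reaction, 60 min detection, RT / Measured by: LANCE TR-FRET / Read-out: inhibition from TR-FRET ratio decrease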
T cruzi growth-1 = T. cruzi intracellular proliferation inhibitors, primary screen, cell-based, beta-gal Tulahuen parasites, NIH3T3 host, luminescence; T. cruzi beta-gal in NIH3T3, GalScreen luminescence, 90 h; inhibition, % at 8.34 µM; hit rate 5.9% among 77,000; AID 624255, 2012;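 active = mean inhibition above about 93%, with at least 55% of replicates each passing it, limit read from the data, passing the limit was not always enough; inconclusive = only one of those two conditions holds; inactive = neither condition holds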
T cruzi growth-2 = T. cruzi intracellular proliferation inhibitors, confirmation, cell-based, NIH3T3 host, beta-gal parasite, luminescence, cherry-pick. shares compounds with T cruzi growth-1. T. cruzi beta-gal in NIH3T3, GalScreen luminescence, 90 h. inhibition, % at 8.35 µM. hit rate 72% among 5,600;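 active = mean replicate inhibition above about 95% and at least 55% of replicates individually reaching it, limit read from the data; inconclusive = only one of the two criteria is met; inactive = neither criterion is met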
T cruzi growth-3 = inhibitors of intracellular T. cruzi replication, confirmation, NIH3T3 host cells, beta-gal parasites, cherry-pick, set 2; shares compounds with T cruzi growth-1; T. cruzi beta-gal in NIH3T3, GalScreen luminescence, 90 h; inhibition, % at 2.09 µM; hit rate 21% among 5,600;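 active = mean inhibition above about 95%, with at least 55% of replicates also reaching it, limit read from the data; inconclusive = meets just one of the two conditions; inactive = meets neither condition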
NIH3T3 tox = cytotoxicity in mouse NIH/3T3 fibroblasts, confirmation, cytotoxicity control for T. cruzi proliferation inhibitor project, cell-based, cherry-pick, single point. shares compounds with T cruzi growth-1. NIH/3T3 viability, CellTiter-Glo ATP luminescence, 90 h. cytotoxicity (signal decrease), % at 8.35 µM. hit rate 14% among 5,600;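 active = mean signal decrease across replicates above about 35% based on untreated-well scatter, with enough replicates individually passing, limit read from the data; inconclusive = no rule stated though some were filed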
3T3 cytotox 2 = NIH/3T3 fibroblast cytotoxicity, confirmation, cytotoxicity control, cell-based, cherry-pick, single point, set 2; shares compounds with T cruzi growth-1; NIH/3T3 viability, CellTiter-Glo ATP luminescence, 90 h; inhibition, % at 24.9 µM; hit rate 56% among 5,600; AID 651744, 2012;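 active = mean loss of cell viability signal at or above a set limit, and enough replicates individually reaching it; inconclusive = meets only the mean limit or only the replicate share; inactive = meets neither condition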
A number is an active result; 0 = inactive; ? = inconclusive; - = not tested or not shown; ! = not confirmed by another sample.

SMILES | IDH1 mut inh | Pf Dd2 growth | GASC1 inh | T cruzi growth-1 | T cruzi growth-2 | T cruzi growth-3 | NIH3T3 tox | 3T3 cytotox 2
CN(C)CC(=O)Nc1ccc2c(c1)[C@@H]1C[C@H](CC(=O)N(C)C)O[C@H](CO)[C@@H]1O2 | 0 | 0 | 0 | 0 | - | - | - | -
C[C@H]1CN([C@@H](C)CO)S(=O)(=O)c2ccc(Br)cc2O[C@@H]1CN(C)Cc1ccncc1 | 0 | 0 | 0 | 99 | 96 | 0 | 0 | 0
O=C(C1CC1)N1CC2(C1)[C@H](c1ccccc1)[C@@H](CO)N2CCC(F)(F)F | - | 0 | 0 | - | - | - | - | -
Cc1noc(C)c1NC(=O)Nc1cccc2c1O[C@@H](CN(C)S(=O)(=O)c1ccc(F)cc1)[C@@H](C)CN([C@@H](C)CO)C2=O | - | 0 | 0 | 0 | - | - | - | -
COc1ccccc1-c1ccc2c(c1)O[C@H](CN(C)S(=O)(=O)c1ccc(F)cc1)[C@@H](C)CN([C@@H](C)CO)S2(=O)=O | 0 | 0 | 0 | 103 | 101 | 0 | 0 | 48
CC(C)NC(=O)N1[C@H](C#N)[C@@H](c2ccc(C#CC3CCCCC3)cc2)[C@H]1CO | - | 0 | 0 | 0 | - | - | - | -
O=C(Nc1ccccc1F)N1CCCCN2[C@H](C1)[C@H](c1ccc(/C=C/c3ccccc3)cc1)[C@@H]2CO | - | 0 | 0 | 116 | 110 | 0 | 0 | 47
CNC[C@@H]1OCCCC[C@H](C)Oc2ccc(NC(=O)CCC(F)(F)F)cc2C(=O)N([C@@H](C)CO)C[C@@H]1C | 0 | 0 | 0 | 98 | ? | 0 | 0 | 0
COc1cc(C2c3cc(O)c(OC)cc3CC(CO)C2CO[C@@H]2O[C@H](CO)[C@@H](O)[C@H](O)[C@H]2O)ccc1O (stereo partly specified) | 0 | - | - | - | - | - | - | -
C[C@H]1CN([C@@H](C)CO)C(=O)c2cc(/C=C/c3ccccc3)cnc2O[C@@H]1CN(C)C(=O)Nc1ccccc1F | 0 | 0 | 0 | 126 | 108 | 107 | 0 | 0
CN1c2ccc(-c3ccc(F)cc3)cc2[C@H]2[C@H](CCN2C(=O)C2CCOCC2)[C@H]1CO | - | 0 | 0 | 0 | - | - | - | -
CCCNC(=O)N(C)C[C@H]1Oc2cc(C#Cc3cccc(F)c3)ccc2S(=O)(=O)N([C@@H](C)CO)C[C@H]1C | 0 | 0 | ? | 114 | 102 | 105 | 0 | 51
CCc1csc(N2[C@@H](C#N)[C@@H](c3ccc(C4=CCCC4)cc3)[C@@H]2CO)n1 | - | 0 | 0 | 100.6 | 103.1 | 0 | 42.1 | 77.3
C[C@@H]1CN([C@H](C)CO)S(=O)(=O)c2ccc(-c3ccc(C#N)cc3)cc2O[C@H]1CN(C)Cc1ccccn1 | 0 | 0 | 0 | - | - | - | - | -
OC[C@@H]1[C@H](c2ccc(C#Cc3ccccc3F)cc2)[C@H]2CN(CC3CCOCC3)CCCCN12 | - | 0 | 0 | 105.6 | 101.1 | 109.6 | 39.7 | 103.7
CC(C)NC(=O)N(C)C[C@H]1Oc2ncc(C#Cc3ccccc3F)cc2C(=O)N([C@H](C)CO)C[C@H]1C | 0 | 0 | 0 | 0 | - | - | - | -
COc1ccccc1CNC(=O)C[C@H]1CC[C@H]2[C@@H](COC[C@H](O)CN2Cc2ccc3c(c2)OCO3)O1 | - | 0 | 0 | 104 | 0 | 0 | 0 | 0
C[C@@H]1CN([C@@H](C)CO)S(=O)(=O)c2ccc(-c3ccncc3)cc2O[C@@H]1CN(C)Cc1ccncc1 | 0 | 0 | 0 | 105 | 100 | 0 | 36 | 65
COc1cccc(-c2cnc3c(c2)C(=O)N([C@H](C)CO)C[C@H](C)[C@H](CN(C)Cc2cccc(C)c2)O3)c1 | 0 | 0 | 0 | 96 | 0 | 0 | 0 | ?
O=C(Cc1ccccc1)N1CC[C@H]2[C@H](CO)Nc3ccc(C#Cc4ccccc4)cc3[C@H]21 | - | 0 | 0 | 119 | 105 | 0 | 0 | 75
COc1ccccc1C#Cc1ccc2c(c1)O[C@@H](CN(C)C)[C@@H](C)CN([C@@H](C)CO)S2(=O)=O | 0 | 0 | 0 | - | - | - | - | -
O=C(c1cccc(F)c1)N1CCCCN2[C@H](CO)[C@H](c3ccc(-c4cccnc4)cc3)[C@H]2C1 | - | 0 | 0 | 0 | - | - | - | -
C[C@H](CO)N1C[C@H](C)[C@@H](CN(C)S(=O)(=O)c2ccccc2)OCCCC[C@H](C)Oc2ccc(NC(=O)c3ccncc3)cc2C1=O | - | 0 | 0 | - | - | - | - | -
C[C@H](CO)N1C[C@H](C)[C@@H](CN(C)Cc2ccccc2)OCCCC[C@H](C)Oc2ccc(NC(=O)Nc3ccccc3)cc2C1=O | - | 0 | 0 | - | - | - | - | -
CC(C)NC(=O)Nc1cccc2c1O[C@H](CN(C)Cc1ccc(Oc3ccccc3)cc1)[C@@H](C)CN([C@H](C)CO)C2=O | 0 | 0 | 0 | 103 | 102 | 0 | 0 | 103
SMILES | IDH1 mut inh | Pf Dd2 growth | GASC1 inh | T cruzi growth-1 | T cruzi growth-2 | T cruzi growth-3 | NIH3T3 tox | 3T3 cytotox 2
C[C@@H]1CN([C@@H](C)CO)C(=O)CCCn2nncc2CO[C@H]1CN(C)Cc1ccc(C(=O)Nc2ccccc2N)cc1 | - | 0 | 0 | 110 | 101 | 107 | 0 | 36
C[C@@H]1CN([C@H](C)CO)C(=O)Cc2cc(NC(=O)CCN3CCOCC3)ccc2O[C@H]1CN(C)C(=O)Nc1ccc(F)cc1 | 0 | 0 | 0 | 99.2 | 0 | 0 | 0 | 0
O=C(CN1CCOCC1)N1CCCCN2[C@H](CO)[C@H](c3ccc(C#Cc4ccccc4F)cc3)[C@@H]2C1 | - | 0 | 0 | 105.9 | 101.0 | 0 | 45.3 | 76.4
COc1ccc(CN(C)C[C@@H]2OCCCC[C@H](C)Oc3ccc(NC(=O)Nc4ccc(F)cc4)cc3C(=O)N([C@H](C)CO)C[C@@H]2C)cc1 | 0 | 0 | 0 | 0 | - | - | - | -
Cc1ccc(S(=O)(=O)Nc2ccc3c(c2)CC(=O)N([C@@H](C)CO)C[C@@H](C)[C@@H](CN(C)Cc2ccncc2)O3)cc1 | 0 | 0 | 0 | 0 | - | - | - | -
CNC[C@H]1Oc2cc(C#Cc3cccc(F)c3)ccc2S(=O)(=O)N([C@H](C)CO)C[C@@H]1C | 0 | 0 | 0 | ? | 104.5 | 0 | 0 | 105.1
C[C@@H]1CN([C@@H](C)CO)S(=O)(=O)c2ccc(C3=CCCC3)cc2O[C@H]1CN(C)Cc1cccnc1 | 77 | 0 | 0 | ? | 105 | 99 | 47 | 46
